# Results taken from ChEMBL document CHEMBL1268890, “Binding of diarrheic shellfish poisoning toxins to okadaic acid binding proteins purified from the sponge Halichondria okadai” (Bioorg Med Chem, 2010).
# Calls of active or inactive are those of the source. No cut-off for these calls is given here.
# Experiments:
# BL21-DE3 = assay: Displacement of [24-3H]OA from Halichondria okadai recombinant OABP 2.1 expressed in Escherichia coli BL21 (DE3) cells
# [1] = target: T1, Okadaic acid binding protein 2.3 (Halichondria okadai) (UniProt B0M1D1); assay: Displacement of [24-3H]OA from Halichondria okadai recombinant OABP 2.3 expressed in Escherichia coli BL21 (DE3) cells
# T1 sequence (whole entry): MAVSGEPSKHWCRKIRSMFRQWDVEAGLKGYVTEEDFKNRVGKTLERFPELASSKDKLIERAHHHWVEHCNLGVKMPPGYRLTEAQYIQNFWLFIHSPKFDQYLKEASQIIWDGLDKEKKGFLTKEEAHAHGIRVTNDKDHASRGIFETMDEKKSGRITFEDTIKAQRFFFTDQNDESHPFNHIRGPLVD
# P388 [2] = assay: Blockade of okadaic acid-induced cytotoxicity in mouse P388 cells after 2 days by WST-8 assay in presence of Halichondria okadai recombinant OABP 2.1; assay type: functional, cell-based; details: P388, 48 h
# Summary of the method: (§1)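 P388 cells kept in RPMI 1640 with FBS, penicillin and streptomycin. Cells exposed to 100 nM okadaic acid together with graded concentrations of recombinant OABP for 2 days. WST-8 then added for 4 h; relative viability read as absorbance at 450 nm; EC50 from dose-response.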
# P388 [3] = assay: Blockade of okadaic acid-induced cytotoxicity in mouse P388 cells after 2 days by WST-8 assay in presence of Halichondria okadai recombinant OABP 2.3; assay type: functional, cell-based; details: P388, 48 h; summary of the method: as §1
# P388 [4] = assay: Blockade of mitomycin-induced cytotoxicity in mouse P388 cells after 2 days by WST-8 assay in presence of Halichondria okadai recombinant OABP 2.1; assay type: functional, cell-based
Compound,Activity (BL21-DE3),Activity [1],EC50 (P388 [2]) [nM],EC50 (P388 [3]) [nM],Activity (P388 [4])
C=C1[C@@H](O)[C@@H]2O[C@]3(CC[C@H](/C=C/[C@@H](C)[C@@H]4CC(C)=C[C@@]5(O[C@H](C[C@@](C)(O)C(=O)O)CC[C@H]5O)O4)O3)CC[C@H]2O[C@@H]1[C@@H](O)C[C@H](C)[C@H]1O[C@@]2(CC[C@H]1C)OCCC[C@H]2C,Dose-dependent effect,Dose-dependent effect,–,–,–
C=C1[C@@H](O)[C@@H]2O[C@]3(CC[C@H](/C=C/[C@@H](C)[C@@H]4CC(C)=C[C@@]5(O[C@H](C[C@@](C)(O)C(=O)O)CC[C@H]5O)O4)O3)CC[C@H]2O[C@@H]1[C@@H](O)C[C@H](C)[C@H]1O[C@@]2(CCCCO2)CC[C@H]1C [OKADAIC ACID],Dose-dependent effect,Dose-dependent effect,92,87,inactive
